Experiment [1] can be described thus: (§1) Inhibition of BPAO after 20 mins by benzylamine assay. On the set-up: species or system Bos taurus. In short, it runs like this: (§2)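 Bovine plasma amine oxidase (~1 μM) preincubated with varying inhibitor concentrations at 30 °C in 50 mM sodium phosphate, pH 7.2. Aliquots taken over time were assayed for residual activity by the benzylamine assay, with benzaldehyde formation followed at 250 nm. The value is the concentration giving 50% inactivation at a fixed 20 min.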

The species named for experiment [2] is Bos taurus. The experiment is described as follows: Ratio of kinact to Ki for BPAO. In short, it runs like this:
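Inactivation of ~1 μM BPAO by varying inhibitor concentrations, at 30 °C in 50 mM sodium phosphate, pH 7.2. Residual activity in time aliquots was read by benzylamine oxidation (benzaldehyde, 250 nm). Log activity versus time gave pseudo-first-order rates, and kinact and Ki were obtained from Kitz–Wilson plots.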

The species named for experiment [3] is Bos taurus. In words: Inhibition of BPAO assessed as redox cycling activity by NBT assay. In short, it runs like this:
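BPAO was inactivated by preincubation with inhibitor in 50 mM sodium phosphate, pH 7.2. The inactivated preparations were then tested for TPQ cofactor redox cycling by the standard sodium glycinate nitroblue tetrazolium staining assay.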

The species named for experiment [4] is Bos taurus. The description is as §1. In short, it runs like this:
as §2

Each structure is given as a SMILES string. Activity calls are given as the source filed them. No cut-off for these calls is given here.

The results in this text go back to ChEMBL document CHEMBL1139049, “Highly potent 3-pyrroline mechanism-based inhibitors of bovine plasma amine oxidase and mass spectrometric confirmation of cofactor derivatization” (Bioorg Med Chem, 2007).

The term IC50 denotes the concentration needed to halve the response being measured. Low values mean greater potency, high ones weaker potency. With `Fc1c(F)c(F)c(C2=CCNC2)c(F)c1F`, in experiment [1], 6.1 µM corresponded to half-maximal inhibition (IC50). In addition, the Ratio in the experiment listed under Bos taurus [2] worked out at 6 mM⁻¹ min⁻¹. The result in the experiment listed under Bos taurus [3] was Active.
With `C1=C(c2ccccn2)CNC1`, the IC50 in experiment [1] came out at 0.75 µM. Besides, the Ratio in the experiment filed under Bos taurus [2] amounted to 65 mM⁻¹ min⁻¹.
Regarding `C1=C(c2ccc3ccccc3n2)CNC1`, the IC50 in experiment [1] was 2.7 µM. Further, in the experiment filed under Bos taurus [2], the Ratio was 13 mM⁻¹ min⁻¹.
Turning to `C[n+]1ccc(C2=CCNC2)cc1`, the IC50 in experiment [1] is > 1000 µM.
In turn, `C1=C(c2cccnc2)CNC1` yielded an IC50 in experiment [1] of 1.5 µM. In the experiment filed under Bos taurus [2], the Ratio was determined as 24 mM⁻¹ min⁻¹.
In experiment [1], `C1=C(c2nccc3ccccc23)CNC1` showed an IC50 of 0.86 µM. For the same molecule, the Ratio in the experiment filed under Bos taurus [2] stood at 40 mM⁻¹ min⁻¹. In the experiment listed under Bos taurus [3], the result was Active.
Turning to `C[n+]1cccc(C2=CCNC2)c1`, in experiment [1], the IC50 amounted to 500 µM.
As a reminder, the Ki is a measure of affinity in units of concentration, obtained from inhibition or displacement. A lower Ki goes with tighter binding. In the experiment listed under Bos taurus [4], `C1=C(c2ccncc2)CNC1` yielded a Kinact of 0.091 min⁻¹. Moreover, in experiment [1], the IC50 worked out at 50 µM and the Ki is 76 µM. Moreover, the Ratio in the experiment listed under Bos taurus [2] was found to be 1.2 mM⁻¹ min⁻¹. In addition, in the experiment filed under Bos taurus [3], the result was Active.
